Compound activity deposited in PubChem by several laboratories.
An excerpt weighted towards active compounds, which were near 27% of everything screened.
CYP2C19 inhib: inhibitors of human CYP2C19 | P33261 | CYP2C19 Supersomes, luciferin-H EGE luminescence, 30 min | inhibition, % at 5 µM | 96,000 tested, 21% active | AID 778;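 active = CYP2C19 inhibition above a set limit at 5 µM in the primary screen, cut at about 50% in these data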;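 also: plate controls were negative control wells for no effect and 2.5 mM tranylcypromine positive control for full effect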
Target sequence (P33261 whole entry, looked up): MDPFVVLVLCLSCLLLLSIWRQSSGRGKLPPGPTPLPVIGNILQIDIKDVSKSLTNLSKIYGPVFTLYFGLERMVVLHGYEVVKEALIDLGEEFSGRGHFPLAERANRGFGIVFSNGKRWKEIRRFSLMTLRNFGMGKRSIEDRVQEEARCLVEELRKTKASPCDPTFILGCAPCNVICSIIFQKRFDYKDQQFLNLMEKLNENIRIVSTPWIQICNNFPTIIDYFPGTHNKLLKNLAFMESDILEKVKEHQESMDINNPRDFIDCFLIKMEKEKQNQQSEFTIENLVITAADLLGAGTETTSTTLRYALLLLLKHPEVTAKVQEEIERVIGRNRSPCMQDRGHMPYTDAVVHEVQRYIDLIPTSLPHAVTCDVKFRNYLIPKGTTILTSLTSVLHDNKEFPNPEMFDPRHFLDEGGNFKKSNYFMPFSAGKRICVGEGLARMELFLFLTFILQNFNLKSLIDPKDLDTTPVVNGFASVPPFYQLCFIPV
CYP2C9 inh: human CYP2C9 inhibition; AID 777; CYP2C9 Supersomes, luciferin-H conversion, luminescence; 96,000 tested, 20% active; inhibition, % at 5 µM;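 active = blocking of liver enzyme CYP2C9 beyond about 50% at 5 µM, limit read from the data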
HIV Rev-RRE inh: inhibitors of HIV-1 Rev-RRE RNA interaction | P05866 | Rev peptide-RRE RNA binding, FRET | inhibition, % at 8 µM | 97,000 tested, 0.79% active | AID 704;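 active = inhibition above the screen-wide mean plus 3 SD, cut at about 35% in these data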;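 also: 0% = median DMSO wells and 100% = median Neomycin B control wells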
Target sequence (P05866 whole entry, looked up): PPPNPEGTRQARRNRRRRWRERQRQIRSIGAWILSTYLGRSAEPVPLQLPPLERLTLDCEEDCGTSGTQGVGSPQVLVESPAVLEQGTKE
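Test system – labelled RRE RNA duplex and labelled Rev peptide · Signal – fluorescein-to-Cy5 FRET, 480 nm excitation · Evaluation – % inhibition of FRET ratio versus controls · Benchmarks – DMSO low control, neomycin B high control · Incubation – 5 min RNA-compound premix plus 15 min binding step, 25 °C · Medium – HEPES pH 7.5 salt buffer with EDTA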
CYP2C19 act: cytochrome P450 2C19 (human) activation | P33261 | recombinant CYP2C19, luciferin-H EGE luminescence; stronger effect = higher value; 0 = fully inhibited enzyme, 1 = untreated enzyme | activation factor at 5 µM | 96,000 tested, under 10 active;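 active = activation factor of at least 2 at 5 µM in the primary screen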;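 also: 0 = wells with 2.5 mM tranylcypromine and 1 = vehicle-only wells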
CYP2C9 activ: CYP2C9 (human) activation; P11712; recombinant CYP2C9, luciferin-H conversion, luminescence; stronger effect = higher value; factor 1 = untreated enzyme, 0 = blocked; activation factor at 5 µM; 96,000 tested, 1.4% active; AID 1024;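 active = activation factor of 2 or more for CYP2C9 at a 5 µM dose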;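 also: 0 = sulfaphenazole-blocked wells and 1 = vehicle-only wells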
Cav3 T inh: human Cav3.2 channel inhibition, primary screen. O95180. B-score at 10 µM. 100,000 tested, 4% active. AID 449739. Cav3.2-expressing cells, Fluo-4 calcium fluorescence FDSS; stronger effect = lower value;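 active = single-dose well whose peak fluorescence ratio is a statistical outlier from its plate by either plate-standardised score or position-corrected B-score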
* hit, by the source's call; / = not tested or not shown.

SMILES | CYP2C19 inhib | CYP2C9 inh | HIV Rev-RRE inh | CYP2C19 act | CYP2C9 activ | Cav3 T inh
Cc1nnc(SCCC(=O)Nc2nc(-c3ccccc3)ns2)s1 | 53* | 40 | 3 | 0.5 | 0.6 | -5*
O=C(CN1C(=O)C2(OCCCO2)c2ccccc21)NCc1ccccc1 | 64* | 15 | / | 0.4 | 0.8 | -1.3
Cc1csc(NC(=O)CSc2nc3ccccc3s2)n1 | 29 | -1 | 6 | 0.7 | 1 | -7*
Cc1cc(C)nc(N(C#N)Cc2ccccc2Cl)n1 | 68* | -177 | 0 | 0.3 | 2.8* | /
CCC1CCCCN1Cc1nc2c(c(=O)n(C)c(=O)n2C)n1Cc1ccccc1 (stereo not given) | / | / | / | / | / | -0.57
CC(C)Cn1nc(NC(=O)C(C)(C)C)c2cc3ccccc3nc21 | 36 | 52* | 8 | 0.6 | 0.5 | -1.2
NC(=O)CC(NC(=O)Cc1ccc(Br)cc1)c1ccc(NCc2ccc(F)c(F)c2)c([N+](=O)[O-])c1 (stereo not given) | / | / | / | / | / | -0.076
NC(=O)CC(NC(=O)Cc1ccc(Br)cc1)c1ccc(N2CCC(Cc3ccccc3)CC2)c([N+](=O)[O-])c1 (stereo not given) | / | / | / | / | / | -0.87
CN(CC(=O)NCCc1ccccc1)S(=O)(=O)c1cccs1 | 58* | 37 | 8 | 0.4 | 0.6 | 0.46
Clc1ccc2nc(C3CCN(Cc4nnnn4C4CCCCC4)CC3)[nH]c2c1 | / | / | 16 | / | / | -2.6
COC(=O)Cc1cc(=O)[nH]c(/N=C(\N)Nc2ccccc2)n1 | 0 | -6 | 1 | 1 | 1.1 | 1.2
Cc1csc2nc(CNC(=O)C3CC=CCC3C(=O)O)cn12 (stereo not given) | 11 | 24 | 9 | 0.9 | 0.8 | 0.098
CCS(=O)(=O)N1Cc2ccccc2CC1C(=O)NCC12CC3CC(CC(C3)C1)C2 (stereo not given) | 92* | 68* | 4 | 0.1 | 0.3 | -3.1
COc1cccc(C(C(=O)Nc2ccc(F)cc2)N(C(=O)Cn2nnc3ccccc32)C2CC2)c1 (stereo not given) | 44 | 37 | 7 | 0.6 | 0.6 | -0.98
O=c1c2ccccc2nnn1CSc1nnc(-c2ccc3c(c2)OCO3)o1 | 4 | 21 | 0 | 1 | 0.8 | 0.87
Cc1cc(S(=O)(=O)NC(C)C)ccc1OCC(=O)N1CCOCC1 | 12 | 29 | 3 | 0.9 | 0.7 | 1.2
Cc1cc(=O)[nH]c(SCC(=O)O)c1C#N | -8 | 11 | 1 | 1.1 | 0.9 | 0.72
CC1(C)C(c2ccc(Cl)cc2)=[N+]([O-])C2(CCCC/C2=N\O)N1O (stereo not given) | 27 | 4 | 2 | 0.7 | 1 | 0.7
CCOc1ccccc1N1CCN(C(=O)Nc2ccc(Cl)c(Cl)c2)CC1 | 23 | -13 | 9 | 0.8 | 1.1 | /
O=C(O)c1cccc(NS(=O)(=O)c2cccc3nsnc23)c1 | 8 | 39 | 6 | 0.9 | 0.6 | -0.32
CC1(C)CC(=O)C2=C(C1)NCN(Cc1ccc3c(c1)OCO3)C2 | 15 | 85* | 7 | 0.9 | 0.1 | 1.1
C=CCSc1nc(N)c(C(=O)Nc2ccccc2C)cc1C(N)=O | 68* | 66* | 3 | 0.3 | 0.3 | /
CS(=O)(=O)c1ccc(Sc2nc3ccccc3[nH]2)c([N+](=O)[O-])c1 | 91* | 79* | 1 | 0.1 | 0.2 | 1.3
COc1cc(OC)c(NC(=O)CCc2nc(-c3cccs3)no2)cc1Cl | 92* | 62* | 13 | 0.1 | 0.4 | -1.9
CC1CCN(CCCn2c(=S)[nH]c3ccc(N4CCOCC4)cc3c2=O)CC1 | -14 | 14 | 3 | 1.1 | 0.9 | -4.7*
SMILES | CYP2C19 inhib | CYP2C9 inh | HIV Rev-RRE inh | CYP2C19 act | CYP2C9 activ | Cav3 T inh
c1csc(-c2csc3ncnc(NCCCN4CCOCC4)c23)c1 | 25 | 15 | 4 | 0.8 | 0.9 | 0.14
COc1cc(C)c(Cl)cc1S(=O)(=O)NCc1ccco1 | 98* | -100 | 8 | 0 | 2* | -0.91
Fc1ccc(-c2cnc[nH]2)cc1 | 55* | 76* | 6 | 0.5 | 0.2 | /
Cc1ccc(C(=O)c2ccc([N+](=O)[O-])cc2)c(C)c1 | 82* | 60* | 4 | 0.2 | 0.4 | 0.14
COc1ccc(N(CC(=O)Nc2ccc(S(=O)(=O)N3CCOCC3)cc2)S(=O)(=O)c2ccccc2)cc1 | 28 | 48 | 6 | 0.7 | 0.5 | -1.1
COc1ccc(S(=O)(=O)N2Cc3ccccc3CC2C(=O)Nc2ccc3c(c2)OCO3)cc1 (stereo not given) | 85* | 62* | -7 | 0.2 | 0.4 | -4.4
O=S(=O)(Nc1ccc2c(c1)OCO2)c1ccc(Br)s1 | 78* | 96* | 6 | 0.2 | 0 | -2.7
CCOc1ccccc1NS(=O)(=O)c1cccs1 | 78* | -161 | 9 | 0.2 | 2.6* | -0.34
Cc1nc2sc(C(c3ccc(C(C)C)cc3)N3CCN(CCO)CC3)c(O)n2n1 (stereo not given) | 2 | -6 | / | 1 | 1.1 | -0.26
CCOC(=O)c1cn2c3c(c(F)c(F)cc3c1=O)SC(N1CCOCC1)=N2 | / | / | 9 | / | / | /
Cc1ccc2nc(C3CCN(CC(=O)N4CCCCCC4)CC3)[nH]c2c1 | 4 | 10 | 7 | 1 | 0.9 | 0.96
CCCC(=O)c1ccc(N2CCN(C(=O)c3ccccc3Br)CC2)c(F)c1 | 36 | 29 | 6 | 0.6 | 0.7 | 0.39
CCCCNC(=O)Cn1c(=O)oc2cc(S(=O)(=O)N3CC(C)CC(C)C3)ccc21 (stereo not given) | 12 | 57* | 7 | 0.9 | 0.4 | -0.19
CC(C)CC(=O)N1CCN(S(=O)(=O)c2ccccc2)CC1 | 26 | -6 | 6 | 0.7 | 1.1 | 0.28
COC(=O)c1cccc(N2C(=O)C3CC=CCC3C2=O)c1 (stereo not given) | / | / | -2 | / | / | 0.67
N/C(=N\OC(=O)C(c1ccccc1)c1ccccc1)c1ccccn1 | / | / | 2 | / | / | 0.53
C=CCSc1nncn1/N=C/c1ccc(OC)cc1 | 82* | 36 | 0 | 0.2 | 0.6 | 1.4
CCCCCOCC1CC(C/C(C)=N/Nc2nc(-c3ccccc3)cs2)C(=O)O1 (stereo not given) | 28 | 37 | -2 | 0.7 | 0.6 | -0.41
COc1ccc(-n2nnc3c(SCC(=O)NCC4CCCO4)ncnc32)cc1 (stereo not given) | -3 | 27 | 1 | 1 | 0.7 | /
Cn1cnnc1SCC(=O)Nc1ccc(S(=O)(=O)N2CCCC2)cc1 | -8 | 12 | -1 | 1.1 | 0.9 | 0.77
CC(=O)Nc1ccc(-c2nnc(SCC(=O)c3ccc4c(c3)Cc3ccccc3-4)n2C)cc1 | 37 | 41 | -3 | 0.6 | 0.6 | 0.079
CCOC(=O)C1CCCN(Cc2nc(N)nc(Nc3ccc(Cl)cc3)n2)C1 (stereo not given) | 63* | 67* | 4 | 0.4 | 0.3 | /
CCC1(COC(NC(=O)c2cccnc2)(C(F)(F)F)C(F)(F)F)COC1 | 10 | 10 | 7 | 0.9 | 0.9 | 0.056
O=C(Cn1c(CN2CCCCC2)nc2ccccc2c1=O)NCc1ccco1 | 55* | 75* | 3 | 0.5 | 0.3 | -0.14
OC1CCCCC1Sc1nc2ccccc2s1 (stereo not given) | 66* | 40 | -2 | 0.3 | 0.6 | 0.25
CCn1c(SCCC(=O)Nc2ccccc2)nnc1-c1ccc(OC)cc1 | 93* | 62* | 5 | 0.1 | 0.4 | 1.1
